This passage reports EC50 results from ChEMBL document CHEMBL1148939, “Montacin and cis-montacin, two new cytotoxic monotetrahydrofuran annonaceous acetogenins from Annona montana” (2004).

SMILES strings stand for the structures. Values after ≈ are worked out from the molar mass of the structure shown.

The subject of assay [1] is 1A9/ptx-10. Put plainly: Cytotoxicity against human 1A9/PTX10 cells after 3 days by SRB assay. The assay is classed as functional. The note with it: 1A9/ptx-10, 72 h, read-out: ED50 (the source's name). In a few lines: (§1)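 Cells were grown in RPMI-1640 with 25 mM HEPES, 0.25% NaHCO3, 10% FBS and kanamycin. Freshly trypsinized cells were seeded at 1500-7500 per well with compound from a DMSO-diluted stock and cultured for 3 days. Attached cells were fixed with cold 50% TCA, stained with 0.4% SRB, and the solubilized dye was read at 562 nm. ED50 is the concentration giving 50% growth reduction over 3 days.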

The test system of assay [2] is 1A9. Kind of assay: Cytotoxicity against human 1A9 cells after 6 days by SRB assay. The format is functional. Conditions: 1A9, 144 h, read-out: ED50 (the source's name). In a few lines:
(§2)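 Parent 1A9 ovarian cells or the PTX10 subline (mutated β-tubulin) were grown in RPMI-1640 with 25 mM HEPES, 0.25% NaHCO3, 10% FBS and kanamycin. Freshly trypsinized cells were seeded at 1500-7500 per well with DMSO-diluted compound, cultured for 6 days, and evaluated by SRB staining. Activity was expressed as ED50.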
Background: Sulforhodamine B stains cellular protein and so reports cell mass.

Assay [3] relates to KB. Put plainly: Cytotoxicity against human vincristine-resistant KB cells after 3 days by SRB assay in presence of Ca2+. The format is functional. Conditions: 72 h, read-out: ED50 (the source's name). Summed up:
(§3)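 This is the 3-day SRB growth assay in RPMI-1640 with 10% FBS and 25 mM HEPES, with CaCl2 added to the bioassay as the Ca2+ source. Trypsinized cells were seeded at 1500-7500 per well with DMSO-diluted compound, then fixed with cold TCA, stained with 0.4% SRB and read at 562 nm. ED50 is the concentration causing 50% growth reduction.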

The subject of assay [4] is HCT-8. Put plainly: Cytotoxicity against human HCT8 cells after 3 days by SRB assay in presence of Ca2+. The format is functional. Conditions: HCT-8, 72 h, read-out: ED50 (the source's name). In a few lines:
as §3

In assay [5] the test system is PC-3. Kind of assay: Cytotoxicity against human PC3 cells after 3 days by SRB assay. The format is functional. Conditions: PC-3, 72 h, read-out: ED50 (the source's name). In a few lines:
as §1

Assay [6] concerns 1A9/ptx-10. Kind of assay: Cytotoxicity against human 1A9/PTX10 cells after 6 days by SRB assay in presence of Ca2+. The format is functional. Conditions: 1A9/ptx-10, 144 h, read-out: ED50 (the source's name). In a few lines: (§4)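 1A9 ovarian cells or the β-tubulin-mutant PTX10 subline were grown in RPMI-1640 with 10% FBS and 25 mM HEPES. CaCl2 was included in the bioassay as the Ca2+ source. Cells were seeded at 1500-7500 per well with DMSO-diluted compound and cultured for 6 days before SRB staining. The read-out was ED50.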

Assay [7] is described as follows: Cytotoxicity against human U87MG cells after 3 days by SRB assay. The assay is classed as functional, U-87MG ATCC. The note with it: U-87 MG, 72 h, read-out: ED50 (the source's name).
Assay [8] deals with KB. Kind of assay: Cytotoxicity against human KB cells after 3 days by SRB assay. The format is functional. The note with it: 72 h, read-out: ED50 (the source's name). In a few lines: as §1
Assay [9] is described as follows: Cytotoxicity against human U87MG cells after 3 days by SRB assay in presence of Ca2+. The format is functional, U-87MG ATCC. Conditions: U-87 MG, 72 h, read-out: ED50 (the source's name).
Assay [10] has as its system 1A9/ptx-10. Kind of assay: Cytotoxicity against human 1A9/PTX10 cells after 6 days by SRB assay. The assay is classed as functional. Conditions: 1A9/ptx-10, 144 h, read-out: ED50 (the source's name). Summed up: as §2
Assay [11] deals with 1A9. Kind of assay: Cytotoxicity against human 1A9 cells after 3 days by SRB assay in presence of Ca2+. The format is functional. The note with it: 1A9, 72 h, read-out: ED50 (the source's name). In a few lines: as §3
Assay [12] concerns 1A9/ptx-10. Kind of assay: Cytotoxicity against human 1A9/PTX10 cells after 3 days by SRB assay in presence of Ca2+. The format is functional. Conditions: 1A9/ptx-10, 72 h, read-out: ED50 (the source's name). Summed up:
as §3

Assay [13] deals with A549. Kind of assay: Cytotoxicity against human A549 cells after 3 days by SRB assay in presence of Ca2+. The assay is classed as functional. The note with it: A549, 72 h, read-out: ED50 (the source's name). Summed up:
as §3

Assay [14] has as its system MCF7. Kind of assay: Cytotoxicity against human MCF7 cells after 3 days by SRB assay. Conditions: MCF7, 72 h, read-out: ED50 (the source's name). The format is functional. In a few lines: as §1
In assay [15] the test system is PC-3. Put plainly: Cytotoxicity against human PC3 cells after 3 days by SRB assay in presence of Ca2+. Conditions: PC-3, 72 h, read-out: ED50 (the source's name). The format is functional. Summed up:
as §3

The test system of assay [16] is 1A9. Put plainly: Cytotoxicity against human 1A9 cells after 3 days by SRB assay. The format is functional. Conditions: 1A9, 72 h, read-out: ED50 (the source's name). Summed up: as §1
The test system of assay [17] is KB. Kind of assay: Cytotoxicity against human vincristine-resistant KB cells after 3 days by SRB assay. Conditions: 72 h, read-out: ED50 (the source's name). The format is functional. Summed up: as §1
Assay [18] concerns 1A9. Put plainly: Cytotoxicity against human 1A9 cells after 6 days by SRB assay in presence of Ca2+. The format is functional. The note with it: 1A9, 144 h, read-out: ED50 (the source's name). In a few lines:
as §4

The subject of assay [19] is MCF7. Put plainly: Cytotoxicity against human MCF7 cells after 3 days by SRB assay in presence of Ca2+. The assay is classed as functional. The note with it: MCF7, 72 h, read-out: ED50 (the source's name). In a few lines:
as §3

The subject of assay [20] is A549. Kind of assay: Cytotoxicity against human A549 cells after 3 days by SRB assay. Conditions: A549, 72 h, read-out: ED50 (the source's name). The assay is classed as functional. In a few lines: as §1
The subject of assay [21] is KB. Kind of assay: Cytotoxicity against human KB cells after 3 days by SRB assay in presence of Ca2+. The assay is classed as functional. The note with it: 72 h, read-out: ED50 (the source's name). In a few lines:
as §3

Assay [22] relates to HCT-8. Put plainly: Cytotoxicity against human HCT8 cells after 3 days by SRB assay. The assay is classed as functional. The note with it: HCT-8, 72 h, read-out: ED50 (the source's name). Summed up: as §1
Assay [23] relates to SK-MEL-2. Kind of assay: Cytotoxicity against human SK-MEL-2 cells after 3 days by SRB assay in presence of Ca2+. The assay is classed as functional. The note with it: SK-MEL-2, 72 h, read-out: ED50 (the source's name). Summed up:
as §3

Assay [24] can be described thus: Cytotoxicity against human CAKI cells after 3 days by SRB assay. The format is functional. Conditions: 72 h, read-out: ED50 (the source's name). In a few lines: as §1
Assay [25] deals with SK-MEL-2. Kind of assay: Cytotoxicity against human SK-MEL-2 cells after 3 days by SRB assay. The assay is classed as functional. The note with it: SK-MEL-2, 72 h, read-out: ED50 (the source's name). In a few lines: as §1
Assay [26] is described as follows: Cytotoxicity against human CAKI cells after 3 days by SRB assay in presence of Ca2+. The format is functional. The note with it: 72 h, read-out: ED50 (the source's name). In a few lines:
as §3

Consider `CCCCCCC[C@@H](O)[C@H]1CC[C@@H]([C@@H](O)CCCCCCCCCC[C@@H](O)CC(=O)CC[C@@H](O)CC2=C[C@H](C)OC2=O)O1`, for which the EC50 was found to be 5.9 µg/mL (≈ 9.66 µM) in assay [1]; 0.54 µg/mL (≈ 0.884 µM) in assay [2]; 13.8 µg/mL in assay [3]; 11.7 µg/mL in assay [4]; 11.9 µg/mL (≈ 19.5 µM) in assay [5]; 0.11 µg/mL in [6]. Moreover, the EC50 in assay [7] was 15 µg/mL (≈ 24.6 µM); in [8], 7.7 µg/mL (≈ 12.6 µM); in [9], 14.3 µg/mL; in assay [10], 1.8 µg/mL (≈ 2.95 µM); in assay [11] it was 2 µg/mL; in [12] it was 5.3 µg/mL. The EC50 in assay [13] turned out to be 5.5 µg/mL; in assay [14], 6.7 µg/mL (≈ 11 µM); in assay [15], 12.1 µg/mL; in [16], 3.6 µg/mL (≈ 5.89 µM); in assay [17], 13.4 µg/mL (≈ 21.9 µM); in [18], 0.13 µg/mL. Also, the EC50 worked out at 6.4 µg/mL in assay [19], 6 µg/mL (≈ 9.82 µM) in [20], 8.2 µg/mL in assay [21] and 12.9 µg/mL (≈ 21.1 µM) in assay [22].
On to `CCCCCCC[C@H](O)[C@@H]1CC[C@@H]([C@@H](O)CCCCCCCCCC[C@H](O)CC(=O)CC[C@@H](O)CC2=C[C@H](C)OC2=O)O1` [MONTACIN], for which the EC50 in assay [1] was over 10 µg/mL; in assay [2], 6.7 µg/mL (≈ 11 µM); in assay [3] it was 13.9 µg/mL; in assay [4] it was 12.3 µg/mL; in [5] it was over 20 µg/mL; in [6] it was 2.8 µg/mL. For the same compound, the EC50 in assay [7] is over 20 µg/mL; in [8], 16.6 µg/mL (≈ 27.2 µM); in assay [23] it was 13.3 µg/mL; in assay [9], 14.2 µg/mL; in assay [10] it was 7.9 µg/mL (≈ 12.9 µM); in assay [11] it was 6.7 µg/mL. Besides, the EC50 was 7.5 µg/mL in assay [12]; over 20 µg/mL in assay [24]; 7.4 µg/mL in assay [13]; 10 µg/mL (≈ 16.4 µM) in [14]; 14.2 µg/mL in assay [15]; 11.2 µg/mL (≈ 18.3 µM) in assay [25]. Also, the EC50 in assay [16] is over 10 µg/mL; in [17] it was over 20 µg/mL; in assay [18], 4.5 µg/mL; in assay [19], 5.5 µg/mL; in assay [20], 12.9 µg/mL (≈ 21.1 µM); in assay [21], 9.1 µg/mL. Besides, the EC50 amounted to 16.5 µg/mL (≈ 27 µM) in assay [22] and 14.2 µg/mL in [26].
